# ARFGAP1 inh: inhibitors of rat ARFGAP1; Arfgap1-stimulated ARF1 GTP hydrolysis, GDP FP detection; inhibition, % at 16.5 µM; AID 651572; 0.26% of 360,000 active;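 active = inhibition above a per-plate limit, mean inhibition of low control wells plus 3 SD, cut at about 25% in these data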
# Target sequence (Q62848 1-136 limits assumed): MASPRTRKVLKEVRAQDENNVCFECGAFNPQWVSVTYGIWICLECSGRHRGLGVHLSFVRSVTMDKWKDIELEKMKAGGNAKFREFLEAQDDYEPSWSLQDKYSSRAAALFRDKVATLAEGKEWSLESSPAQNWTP
#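 Material: rat Arfgap1 GAP domain (His6, aa 1-136), purified enzyme. Also added: human ARF1(Δ1-17)-GTP substrate. Compound dosing: 16.5 µM single point, 1.26% DMSO. Timing: enzyme reaction 120 min at 25 °C after 20 min preincubation. Signal: GDP detection by fluorescence polarization. Read-out basis: percent inhibition of GAP-stimulated GDP formation, scaled between DMSO and no-Arfgap1 medians.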
# CSN deneddyl inh: CSN deneddylation inhibition; Q92905; Purified CSN, SCF-Nedd8-OG deneddylation, fluorescence polarization; inhibition, % at 12.5 µM; 0.38% of 360,000 active;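 active = pattern-corrected inhibition above about 35%, with an unprinted fluorescence ratio check between 0.5 and 1.5, limit read from the data, passing the limit was not always enough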
#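 Assay system: HEK293T-derived human Csn5 enzyme; quantity: 0.24 nM enzyme; medium: Tris/NaCl/DTT buffer, pH 7.5; also added: substrate SCFSkp2-Nedd8OG, 10 nM; doses: 12.5 µM compound; schedule: 90 min reaction at room temperature; signal: FP; read-out: % inhibition of substrate cleavage by Csn5; benchmarks: substrate-only high control, full reaction low control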
# ASAP1 inh: blocks human ASAP1-stimulated Arf1 GTP hydrolysis; AID 624377; inhibition, % at 16.5 µM; Q9ULH1; GDP FP detection; 0.19% of 360,000 active; in the data active = inhibition above about 25%
# Target sequence (Q9ULH1 325-724 limits assumed): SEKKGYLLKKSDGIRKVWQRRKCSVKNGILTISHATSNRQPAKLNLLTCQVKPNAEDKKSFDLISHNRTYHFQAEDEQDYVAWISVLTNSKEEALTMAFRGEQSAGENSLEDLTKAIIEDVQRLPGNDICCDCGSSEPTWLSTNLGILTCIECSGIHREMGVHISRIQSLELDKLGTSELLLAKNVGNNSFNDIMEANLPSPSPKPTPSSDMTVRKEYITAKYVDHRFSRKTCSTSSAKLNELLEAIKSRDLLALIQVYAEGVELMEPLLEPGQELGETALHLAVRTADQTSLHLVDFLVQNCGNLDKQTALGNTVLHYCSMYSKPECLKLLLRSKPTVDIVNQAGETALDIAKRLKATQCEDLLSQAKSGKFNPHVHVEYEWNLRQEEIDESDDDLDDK
# HNF4A DNA FP: change in binding of human HNF4 alpha to DNA. P41235. HNF4a-FITC DNA binding, fluorescence polarization, 1 h. activity change, % at 10 µM. 0.3% of 360,000 active. AID 1224865; in the data active = activity change above about 30%, passing the limit was not always enough
# ARFGAP1 inh conf: rat ARFGAP1 inhibition, confirmed. shares compounds with ARFGAP1 inh. ARFGAP1-stimulated ARF1 GTP hydrolysis, GDP tracer FP. inhibition, % at 16.5 µM. 30% of 890 active. AID 651608;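 active = average inhibition over triplicates above the hit cutoff set in the earlier primary screen, cut at about 25% in these data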
# A number is an active result; - = inactive; . = no result given. The list is not random: actives were taken first. Their share in the collection is about 0.95%.
SMILES,ARFGAP1 inh,CSN deneddyl inh,ASAP1 inh,HNF4A DNA FP,ARFGAP1 inh conf
Cc1nnc2ccc(-c3cccc(NC(=O)c4ccc(Cl)nc4)c3)nn12,27,-,-,-,-
COc1ccc(/C=N/NC(=O)c2cccc(NC(C)=O)c2)c(OC)c1,-,-,-,-,.
O=C(Cn1ncc2c([nH]c3ccccc32)c1=O)N1CCOCC1,-,-,-,-,.
O=c1sc(Nc2ccccc2)nc2ccsc12,-,-,-,-,.
Cc1cnc(C(=O)OCc2nc3ccccc3o2)cn1,-,-,-,-,.
O=C(NCc1ccccc1C(F)(F)F)C1CC(c2ccc(C(F)(F)F)cc2)=NO1 (stereo not drawn),28,-,-,-,-
CC(C)c1ccccc1N=C1SCCCN1C(=O)c1cccc(N2C(=O)CCC2=O)c1,-,-,-,-,.
Cn1c2ccccc2c(=O)c2ccc(-c3ccc4c(c3)OCO4)cc21,37,-,-,-,90
COc1ccc([N+](=O)[O-])cc1CN1CCN(c2ncc(Cc3ccccc3)cn2)CC1,26,-,-,-,-
CCOC(=O)c1ccc(NC(=S)N(CCCN2CCCC2)Cc2cccs2)cc1,24.8,-,-,-,-
O=C(CC(=O)Nc1ccccc1C(F)(F)F)Nc1ccccc1C(F)(F)F,-,-,-,-,.
O=C1NC[C@@H](CCCCN2CCN(Cc3ccccc3)C(=O)C2=O)N(Cc2ccccc2)C1=O,-,-,-,-,.
COCCCN(Cc1cc(OC)c(OC)c(OC)c1)C(=S)Nc1cccc(SC)c1,-,-,-,-,.
Cc1ccc2[nH]c3c(=O)n(CC(=O)N4CC(C)CC(C)C4)ncc3c2c1 (stereo not drawn),31,-,-,-,41
CC(=O)Nc1cncc(-c2cnn(CC(C)C)c2)n1,-,-,-,-,.
CCc1cc(=O)[nH]c(SCC(=O)N2CCC(Cc3ccccc3)CC2)n1,-,-,-,-,.
COc1ccc(NC(=O)c2cc(-c3ccccc3O)n[nH]2)cc1Cl,27,-,-,-,-
O=C(Cn1nc(-c2ccccc2)ccc1=O)Nc1ccc(-n2cnnn2)cc1,-,-,-,-,.
CC1CCN(S(=O)(=O)c2ccc(NC(=O)c3ccco3)cc2)CC1,-,-,-,-,.
Cc1cccc(NC(=O)C2C(c3ccccc3)C2(Cl)Cl)c1 (stereo not drawn),28,-,-,-,-
Cc1sc2ncnc(N3CCC(C(=O)NCC(=O)Nc4ccc(F)c(F)c4)CC3)c2c1C,25.4,-,-,-,-
COc1cccc(C(=O)Cn2c(Br)nc3c2c(=O)n(C)c(=O)n3C)c1,27.8,-,-,-,-
COc1cccc(/C=N/Nc2cc(N3CCOCC3)ncn2)c1O,29.2,-,-,-,42.6
COc1cc(/C=C/[N+](=O)[O-])ccc1OC(=O)/C=C/c1ccc(F)cc1,-,-,-,-,.
CCCN1CCCCC(NC(=O)OC(C)(C)C)C1=O (stereo not drawn),-,.,-,.,.
SMILES,ARFGAP1 inh,CSN deneddyl inh,ASAP1 inh,HNF4A DNA FP,ARFGAP1 inh conf
O=C(CSc1ncn[nH]1)NCc1ccccc1Cl,25,-,-,-,-
N#Cc1cccc(NC(=O)Cn2cnc(S(=O)(=O)N3CCOCC3)c2)c1,.,-,.,-,.
Cc1cc(O)cc(=O)n1-c1ccc(OC(F)F)cc1,-,.,-,.,.
O=C1Cc2ccccc2C(=O)N1,26,35,36,-,28
CCC1Nc2ncnc(N3CCCCC3)c2N(Cc2ccc(Cl)cc2)C1=O (stereo not drawn),29,-,-,-,-
CCOc1ccccc1C(=O)N(CN1CCCC1=O)c1cccc(Cl)c1,38,-,-,-,-
C/C(=N\N1C(=O)c2ccccc2NC1c1ccccc1)c1ccccc1O (stereo not drawn),27.0,-,-,-,-
CC1CCC(CN2C(Nc3ccccc3)=NC[C@@H]2Cc2ccccc2)CC1 (stereo partly drawn),28.2,-,-,-,-
CN(Cc1ccccc1)C(=O)c1nc[nH]c1C(=O)N(C)Cc1ccccc1,27,-,-,-,-
Oc1[nH]c2ccc(Br)cc2c1N=NC(=S)Nc1ccc(F)cc1,-,-,-,-,.
COc1cc(OC)cc(C(=O)N[C@H](C(=O)NCCc2c[nH]c3ccccc23)C(C)C)c1,-,-,-,-,.
CCN1C[C@@H]2[C@@H]3C(=O)N(C)C(=O)[C@@H]3[C@](CC)(C(=O)OC)N2C1=NCc1ccccc1,-,-,-,-,.
COc1ccc(CCNC(=O)CN(c2ccccc2OC)S(C)(=O)=O)cc1OC,-,-,-,-,.
C[C@@H]1C[C@H]2[C@@H]3CCC4=CC(=O)C=C[C@]4(C)[C@@]3(F)[C@@H](O)C[C@]2(C)[C@@]1(O)C(=O)CO,29,-,-,.,-
COCCC1CCCCN1C(=O)c1cc(COc2cccc(C(C)=O)c2)on1 (stereo not drawn),25,-,-,-,-
O=C(COC(=O)C12CC3CC(CC(C3)C1)C2)N1CCN(S(=O)(=O)c2ccccc2)CC1,28.8,-,-,-,-
CC(=O)N1CCc2c(sc(NC(=O)c3ccc(S(=O)(=O)N(C)CC4CCCO4)cc3)c2C(N)=O)C1 (stereo not drawn),29,-,-,-,-
COc1ccccc1-n1c(SCC(=O)NCC2CCCO2)nc2c([nH]c3ccccc32)c1=O (stereo not drawn),-,-,-,-,.
O=C(OCC(=O)N1CCN(S(=O)(=O)c2ccccc2)CC1)C1CCC1,-,-,-,-,.
COC(=O)C1=C(C)N(Cc2cccc(C(F)(F)F)c2)C(=NCc2ccccc2C(F)(F)F)NC1c1cccc(F)c1 (stereo not drawn),26.5,.,-,.,-
COC(=O)c1c(C)[nH]c(C)c1-c1ccccc1,25,-,-,-,-
CCOc1ccc2oc(C(=O)OCC(=O)N3CC(C)OC(C)C3)c(C)c2c1 (stereo not drawn),25.5,-,-,-,33.2
CCOC(=O)C(C)(C)N(Cc1cccc(C)c1)S(=O)(=O)c1ccc(Cl)c([N+](=O)[O-])c1,-,-,-,-,.
COc1nnc(-c2ccc(N3CCOCC3)c(NC(=O)c3ccccc3)c2)c2ccccc12,41,-,-,-,-
CCOc1ccc(C(CC(=O)O)NC(=O)COc2ccc3ccccc3c2)cc1OC (stereo not drawn),-,-,-,-,.
SMILES,ARFGAP1 inh,CSN deneddyl inh,ASAP1 inh,HNF4A DNA FP,ARFGAP1 inh conf
Oc1ccc2ccccc2c1CNc1ccc2ccccc2c1,30,-,-,-,-
C=CCN(CC=C)C(=S)Nc1ccc2nsnc2c1,32,-,-,-,-
CC(=O)Nc1ccc(OCC(O)Cn2nc(C)c(C)c2C)cc1 (stereo not drawn),-,-,-,-,.
OCC1(Cc2cccc(F)c2)CCN(Cc2ccc3cccc(F)c3n2)CC1,25,-,-,-,-
CN1/C(=C/C2CC(=O)NC2=O)C(C)(C)c2ccccc21 (stereo not drawn),31,-,-,-,-
CC(=O)NCCc1ccc(S(=O)(=O)Nc2ccc(NC(=O)c3ccc(F)cc3)cc2)cc1,29,-,-,-,-
